Activity calls are given as the source filed them. The rule behind the calls is not given here.
What was measured:
Type in all cases: functional, cell-based
8505C = assay: Cytotoxicity against human 8505C cells assessed as cell survival after 96 hrs by sulforhodamine B assay
Summary of the method: (§1)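 Cells in exponential growth were seeded at densities that avoided confluence and, after 24 h, exposed to serial compound dilutions (0-30 μM, DMSO ≤0.5% final) for 96 h. Cells were then fixed with 10% TCA at 4 °C, washed with water, and stained with 0.4% SRB for about 20 min. Excess dye was removed with 1% acetic acid, bound dye was taken up in 10 mM Tris base, and absorbance was read at 570 nm.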

A2780 [1] = assay: Induction of apoptosis in human A2780 cells at EC90 after 48 hrs by acridine orange/propidium iodide staining-based fluorescence microscopic analysis
Summary of the method: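 The supernatant cells were pelleted, washed in PBS, resuspended in PBS, mixed with acridine orange/propidium iodide, and examined under a fluorescence microscope, with green-fluorescent cells scored as undergoing controlled death and orange cells as necrotic.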

HT-29 = assay: Cytotoxicity against human HT-29 cells assessed as cell survival after 96 hrs by sulforhodamine B assay; conditions: HT-29, 96 h; summary of the method: as §1
A549 = assay: Cytotoxicity against human A549 cells assessed as cell survival after 96 hrs by sulforhodamine B assay; conditions: A549, 96 h; summary of the method: as §1
[2] = Cytotoxicity against human 518A2 cells assessed as cell survival after 96 hrs by sulforhodamine B assay; conditions: 518A2, 96 h; summary of the method: as §1
MCF7 = assay: Cytotoxicity against human MCF7 cells assessed as cell survival after 96 hrs by sulforhodamine B assay; conditions: MCF7, 96 h; summary of the method: as §1
A2780 [3] = assay: Cytotoxicity against human A2780 cells assessed as cell survival after 96 hrs by sulforhodamine B assay; conditions: A2780, 96 h; summary of the method: as §1

CC1(C)CC[C@]2(C(=O)NCCN3CCCC3)CC[C@]3(C)C(=CC[C@@H]4[C@@]5(C)CC[C@H](O)[C@@](C)(CO)[C@@H]5CC[C@]43C)[C@@H]2C1
EC50 (8505C): 1800 nM | Activity (A2780 [1]): Active | EC50 (HT-29): 1200 nM | EC50 (A549): 1900 nM | EC50 [2]: 2000 nM | EC50 (MCF7): 3700 nM | EC50 (A2780 [3]): 1100 nM

From ChEMBL document CHEMBL3632609, “Hederagenin as a triterpene template for the development of new antitumor compounds” (Eur J Med Chem, 2015)
